GPR7 antagonist: GPR7 receptor antagonists, primary screen, cell-based, fluorescence, single concentration; GPR7-expressing cells, fluorescence antagonist assay; Neuropeptides B/W receptor type 1 (Homo sapiens), P48145; hit rate 1.1% among 290,000; AID 1861, 2009; inhibition, % at 4.4 µM; in the data active = inhibition above about 16%, passing the limit was not always enough;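 also: cells stimulated with the agonist NPW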
NS3 helicase inh: inhibitors of HCV NS3 helicase, primary screen, biochemical, Cy5 molecular beacon fluorescence; inhibition, % at 10.9 µM; NS3 helicase DNA unwinding; hit rate 0.56% among 290,000;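 active = inhibition above the mean of all tested compounds plus 3 SD, set per campaign, cut at about 35% in these data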
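Measured by: Cy5 fluorescence, 0 and 60 min reads / Assay system: NS3 helicase fragment of HCV / Control set: low DMSO, high thioflavine S at 110 µM / Times: 1 h reaction at 25 °C, ATP-initiated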
core dimer inh: inhibitors of HCV core protein dimerization, primary screen, biochemical, TR-FRET, high-throughput; TR-FRET GST/Flag-core106 dimerization, 1536-well; inhibition, % at 5 µM; hit rate 0.33% among 300,000; AID 1899, 2009;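 active = inhibition above the mean of all tested compounds plus 3 SD, set per screening campaign, cut at about 45% in these data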
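System: GST-tagged and Flag-tagged HCV core protein residues 1-106 / Input: core106 proteins, GST 13.5 nM and Flag 17 nM / Buffer or medium: KF-containing HEPES buffer, pH 7.45, DTT, CHAPS, BSA / Probe or stimulus: Eu-anti-GST and XL665-anti-Flag labelled anti-tag antibodies / Schedule: 4 h, 22.5 °C incubation / Technique: TR-FRET 671 and 617 nm emission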
GRK2 inh: compounds blocking aptamer binding on GRK2 – biochemical, human GRK2, bead flow cytometry, HTS, primary screen. FAM-aptamer displacement from GRK2. inhibition of aptamer binding, % at 10 µM. hit rate 0.59% among 330,000;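 active = inhibition of aptamer binding above 40%, roughly 3 SD of noise, on plates passing a quality check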;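 also: median bead fluorescence of bound FAM aptamer so fluorescent compounds give negative values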
Target sequence (P25098 whole entry, looked up): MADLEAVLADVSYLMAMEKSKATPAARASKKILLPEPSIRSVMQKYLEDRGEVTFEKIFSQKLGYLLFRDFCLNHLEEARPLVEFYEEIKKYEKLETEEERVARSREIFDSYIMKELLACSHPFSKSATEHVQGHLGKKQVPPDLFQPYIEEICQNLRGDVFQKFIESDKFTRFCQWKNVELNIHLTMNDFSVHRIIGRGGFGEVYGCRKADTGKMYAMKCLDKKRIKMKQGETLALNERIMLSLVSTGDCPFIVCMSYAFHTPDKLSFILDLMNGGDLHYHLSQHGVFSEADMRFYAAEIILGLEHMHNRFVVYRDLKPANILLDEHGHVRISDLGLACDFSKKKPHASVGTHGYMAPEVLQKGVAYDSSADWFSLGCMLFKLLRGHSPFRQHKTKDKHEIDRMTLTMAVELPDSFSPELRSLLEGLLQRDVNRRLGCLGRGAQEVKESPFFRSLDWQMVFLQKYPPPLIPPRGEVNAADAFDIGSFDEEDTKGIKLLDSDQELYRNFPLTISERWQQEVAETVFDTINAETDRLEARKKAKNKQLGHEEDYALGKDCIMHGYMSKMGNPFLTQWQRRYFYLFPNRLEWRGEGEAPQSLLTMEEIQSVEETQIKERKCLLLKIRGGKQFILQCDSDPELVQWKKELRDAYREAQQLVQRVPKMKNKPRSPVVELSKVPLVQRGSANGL
DAGLB inh: DAGLB lipase inhibitors, primary screen, biochemical, fluorescence, HTS. AID 504411, 2011. HEK293T DAGLB membrane lysate, EnzChek fluorogenic substrate. Diacylglycerol lipase-beta (Homo sapiens), Q8NCG7. hit rate 0.059% among 340,000. inhibition, % at 5.17 µM; in the data active = inhibition above about 34%
FID counter: compounds displacing fluorescent DNA intercalator, primary screen, artefact control for HCV NS3 helicase inhibitor project, biochemical, FID fluorescence. DNA fluorescent intercalator displacement. inhibition, % at 7.9 µM. hit rate 0.17% among 290,000. AID 1845, 2009; in the data active = inhibition above about 37%;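 also: higher means more ethidium bromide displaced from hairpin DNA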
GRK2 inh confirm: GRK2 aptamer-displacing inhibitors, retest, confirmation, biochemical, cherry pick 1, bead flow cytometry. shares compounds with GRK2 inh. bead-bound GRK2, FAM-aptamer displacement. aptamer displacement, % at 10 µM. hit rate 4% among 2,000. AID 504451, 2011;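 active = aptamer displacement above 40%, near three times the noise of non-fluorescent compounds, on plates passing quality checks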;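 also: negative values mostly reflect intrinsic compound fluorescence rather than true enhancement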
FAM quench CP1: aptamer fluorescence quenching in GRK2 counter-screen | shares compounds with GRK2 inh | Carboxyfluorescein RNA aptamer on beads, flow cytometry quenching; active compounds read low | fluorescence response (% of DMSO), % at 10 µM | 2,000 tested, under 10 active | AID 504580;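 active = compounds that quench the bead-bound fluorescent RNA probe, cutting fluorescence to under half of the solvent control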;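 also: counterscreen run without GRK2 so only probe quenching by compound is measured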
GRK2 confirm 2: GRK2 aptamer-displacing inhibitors, hit retest, confirmation, biochemical, cherry pick 2, bead flow cytometry. bead-bound GRK2, FAM-aptamer displacement. inhibition of aptamer binding, % at 10 µM. shares compounds with GRK2 inh. 360 tested, under 10 active;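 active = inhibition of aptamer binding above 40%, about triple the noise seen with nonglowing compounds, on plates passing quality control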;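 also: negative values mostly come from compounds that fluoresce themselves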
FAM quench SP: aptamer fluorescence quenching in GRK2 counter-screen; carboxyfluorescein RNA aptamer beads, flow cytometry quenching; active compounds read low; shares compounds with GRK2 inh; 360 tested, under 10 active; fluorescence response vs DMSO, % at 10 µM; AID 588494;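 active = response vs DMSO under 50%, meaning signal dropped by over half, treated as fluorescence quencher; inconclusive = no clear call, values can overlap the other calls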;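 also: labelled aptamer on streptavidin beads without GRK2 as a quench counter-screen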
Numbers stand for hits; – = inactive; ? = inconclusive; · = no result given. This is a sample that favours compounds with a hit; in the whole collection about 2.2% have one here.

SMILES	GPR7 antagonist	NS3 helicase inh	core dimer inh	GRK2 inh	DAGLB inh	FID counter	GRK2 inh confirm	FAM quench CP1	others
CCN(CC)C(=O)Cn1cc(C(=O)C(=O)N2CCc3ccccc32)c2ccccc21	–	–	–	–	–	–	–	–
O=C(O)CCC(=O)NC1CCCCCCC1	–	–	–	65.0	–	–	–	–
COC(=O)c1ccc2c(c1C(=O)OC)CN(S(=O)(=O)C(C)(C)C)[C@H]2CCO	·	·	·	·	–	·	·	·
O=C(CCN1C(=O)/C(=C/c2ccco2)SC1=S)Nc1ccc(C(=O)O)c(O)c1	–	–	–	–	–	–	·	·
Cc1ccc(-c2csc(N(CCCN3CCOCC3)C(=O)c3ccco3)n2)cc1	–	–	–	–	–	–	–	–
NC(=O)C1CCN(C(=O)CCSCc2ccccc2)CC1	–	–	–	–	–	–	·	·
Cc1ccc(N2CC(NC(=O)C(=O)c3c[nH]c4ccccc34)CC2=O)cc1C (centres undefined)	·	·	–	–	–	·	·	·
O=C(C1CCCC1)N1CCN(S(=O)(=O)c2cccc(Cl)c2Cl)CC1	–	–	–	68.0	–	–	–	–
CCOC(=O)C1CCN(C(=O)C(=O)c2cn(CC(=O)N3CCCCCC3)c3ccccc23)CC1	–	–	–	42	–	–	·	·	GRK2 confirm 2=–;FAM quench SP=–
S=C(Nc1ccccc1)N1CCN(c2ccc(N3CCOCC3)nn2)CC1	–	–	–	–	–	–	–	–
CC(C)(C)c1ccc(C(=O)NN2C(=O)CSC2=S)cc1	–	–	–	55.0	–	–	–	–
O=C(NCc1ccccc1F)C1CCCN(S(=O)(=O)c2ccc(-n3cnnn3)cc2)C1 (centres undefined)	–	–	–	–	–	–	–	–
COc1ccccc1N(CC(=O)N1CCN(c2ccccc2)CC1)S(=O)(=O)c1ccc(C)cc1	–	–	–	–	–	–	·	·
CC(=O)NCCNc1nc2c(-c3cccc(C)c3)nnn2c2ccccc12	–	–	–	65	–	–	–	–
CCCc1c(C(=O)N/N=C(\C)CCc2ccccc2)nnn1-c1nonc1N	–	–	–	70.0	–	–	–	–
COc1ccccc1CNC(=O)C1CCCN(S(=O)(=O)c2ccc3c(c2)C(C)(C)C(=O)N3C)C1 (centres undefined)	–	–	–	–	–	–	–	–
Cc1ccc(NC(=O)c2ccccc2OCC(=O)Nc2cccc(Cl)c2C)nc1	–	–	–	–	·	–	·	·
COc1cc([N+](=O)[O-])cc2sc(NC(C)=O)nc12	–	–	–	66	–	–	–	–
Cc1nnc(NC(=O)CCS(=O)(=O)c2ccccc2)s1	–	–	–	–	–	–	–	–
Cc1ccc(/C=C2/N=C(c3ccccc3)NNC2=O)cc1	–	–	–	93	·	–	–	–
Cc1ccc(-c2cccc(C3CC=CC4C3C(=O)N(Cc3ccccc3)C4c3cc(C)ccc3F)c2)cc1 (centres undefined)	·	·	–	–	–	·	–	–
Cc1cc(C)cc(NC(=O)c2cccnc2)c1	–	–	·	–	–	–	·	·
Cc1cc2cc(CNC(=O)Nc3cccc(Cl)c3)ccc2n1C	–	–	–	44.0	–	–	–	–
CCOC(=O)c1ccc(CNC(=O)C2CCC(=O)N(CCc3ccccc3)C2)o1 (centres undefined)	–	–	–	–	–	–	·	·
COc1ccc(-c2cc3c(=O)n(CC(=O)NC4CCN(Cc5ccccc5)CC4)ncn3n2)cc1	–	–	–	–	–	–	·	·
SMILES	GPR7 antagonist	NS3 helicase inh	core dimer inh	GRK2 inh	DAGLB inh	FID counter	GRK2 inh confirm	FAM quench CP1	others
Cc1ccc(/C=C2/C(=N)N3N=C(CC(=O)N4CCCC4)SC3=NC2=O)o1	–	–	–	–	–	–	–	–
COc1cc2c(cc1OC)C(C)N(S(=O)(=O)c1ccc(C)cc1)CC2 (centres undefined)	–	–	–	49	–	–	–	–
COc1ccc(C2CC(C(F)(F)F)n3nc(C(=O)Nc4c(C)n(C)n(-c5ccccc5)c4=O)c(Cl)c3N2)cc1 (centres undefined)	–	–	–	–	·	–	–	–
COc1ncnc2c1ncn2CCCN(CCCc1ccccc1)CCCn1cnc2c(OC)ncnc21	·	·	·	·	–	·	·	·
CSc1ccc(S(=O)(=O)NCC(=O)OCC(=O)N(C)CC(=O)Nc2ccc(F)cc2)cc1[N+](=O)[O-]	·	·	·	·	–	·	·	·
COc1ccc(S(=O)(=O)NCc2ccc3c(c2)OCO3)cc1C	–	–	–	71.0	–	–	–	–
COc1ccc(CCNC(=O)CSc2nc3c(sc(=S)n3-c3ccccc3)c(=O)[nH]2)cc1OC	·	·	·	·	–	·	·	·
Cc1ccc(S(=O)(=O)N(C)CC(=O)O/N=C(\N)c2ccccn2)cc1	–	–	–	100	–	–	–	–
COc1ccccc1NC(=O)Nc1ccc(NC(=O)c2ccccc2O)cc1	–	–	–	92	–	–	–	–
CCOc1ccc(OCCC(=O)N2CCc3cc(OC)c(OC)cc3C2)cc1	–	–	–	94.0	–	–	–	–
C[C@H](CO)N1C[C@H](C)[C@@H](CN(C)S(=O)(=O)c2ccccc2F)Oc2ncc(C#Cc3cccnc3)cc2C1=O	·	·	·	·	–	·	·	·
CCOc1cc(N2CCOCC2)c(OCC)cc1NC(=O)CSc1nnc(N)s1	·	·	·	–	–	·	·	·
Cc1ccc(C)c(NC(=O)CSc2nnc(CNC(=O)c3ccco3)n2C)c1	–	–	–	–	–	–	·	·
O=C(COC(=O)c1ccc(OC(F)(F)F)cc1)Nc1ncccn1	·	·	·	41	–	·	–	–
Nc1nc(=S)c2ncn(C3OC(CO)CC3O)c2[nH]1 (centres undefined)	·	·	·	·	–	·	·	·
COc1ccccc1OCC(=O)Nc1nnc(-c2ccco2)s1	–	–	·	·	–	–	·	·
COc1ccccc1N1CCN(C(=O)CSc2nc3ccccc3[nH]2)CC1	–	–	–	96	–	–	–	–
COc1ccc(N(C(=O)c2ccco2)S(=O)(=O)c2cccs2)cc1	–	–	–	98	–	–	–	–
O=C(NCc1n[nH]c(=S)n1-c1cccc(C(F)(F)F)c1)c1ccco1	–	–	–	–	–	–	·	·

Bioassay records as filed in PubChem BioAssay.
